A short description of series [1]: melting temperature; fluorescence melt of hairpins on a sequencing array, two-state fit, raised by 9.35 °C to match UV melts. The settings on record: sodium 0.088 M. An outline of the steps:
(§1)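 In 50 mM Na-HEPES pH 8.0 containing 25 mM NaCl, hairpins from the library on a sequenced MiSeq flow cell were imaged for Cy3 fluorescence at 2.5 °C steps up to 60 °C, with Cy3 and quencher oligos annealed. After normalisation to pre-quench Cy3 and to control constructs, two-state fits with bootstrapping gave melting temperature and folding enthalpy. Four replicates were combined by inverse-variance weighting, and fitted temperatures were shifted up by 9.35 °C to match UV melts.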

A short description of series [2]: folding enthalpy; higher = less favourable; fluorescence melt of hairpins on a sequencing array, two-state fit. The following applies: sodium 0.088 M. An outline of the steps:
as §1

As for GAAGGACGAAAGTCTTTC (((.(((....))).))), the Tm in series [1] was 46.3 °C. In addition, in series [2], the folding enthalpy was -25 kcal/mol.
As for GTCAAGGGAAACTTTGAC (((((.(....).))))), the Tm in series [1] was found to be 40.3 °C. Besides, in series [2], the folding enthalpy is -26.4 kcal/mol.
The matching figures for GATCTGTCACAGATC ((((((...)))))): 50.6 °C and -36.2 kcal/mol.
For the sequence GTGGAGCCGAAAGGCCAC (((..(((....)))))), the Tm in series [1] is 50.5 °C. Also, the folding enthalpy in series [2] is -13.7 kcal/mol.
Turning to GGAGCCGCGAAAGCGTCC (((..(((....)))))), in series [1], the Tm was 30.7 °C. In series [2], the folding enthalpy is -10.9 kcal/mol.
The matching figures for GCGACTTCTCGC ((((....)))): 47.8 °C and -25.7 kcal/mol.
On the same counts, the results for GATCCTGATAGGATC ((((((...)))))) are 53.2 °C and -31.6 kcal/mol.
The matching figures for GCCGTACGAAAGTAAGGC (((.(((....))).))): 60.1 °C and -36.6 kcal/mol.
Take GATCATCTTGATGATC ((((((....)))))): the Tm in series [1] worked out at 57.2 °C. The folding enthalpy in series [2] is -43.4 kcal/mol.
The matching figures for GGTCCAGGAAACTGGGTC (..((((....))))..): 39.5 °C and -15.3 kcal/mol.
Turning to GAGTACGAAAGTACCCTC ((((((....)))..))), the Tm in series [1] stood at 38.6 °C. The folding enthalpy in series [2] was -13.2 kcal/mol.
Take GGTTCGCGAAAGCGTACC (((.(((....))).))): the Tm in series [1] is 56 °C. The folding enthalpy in series [2] is -26 kcal/mol.
As to GTCTAAGGAAACTCAGAC ((((.((....)).)))), the Tm in series [1] came out at 26.6 °C. Moreover, the folding enthalpy in series [2] is -11.5 kcal/mol.
The matching figures for GGATCTCGAAAGAGTTCC (((.(((....))).))): 46.1 °C and -27.5 kcal/mol.
On the same counts, the results for GACATGCGAAAGCAGTC (((.(((....)))))) are 51.9 °C and -16.9 kcal/mol.
Consider GCCTAGGGAAACTTGGGC (((.(.(....).).))), for which the Tm in series [1] stood at 36.7 °C. The folding enthalpy in series [2] is -28.3 kcal/mol.
On the same counts, the results for GCCAACGAAAGTTGAGGC ((((((....)))..))) are 48.5 °C and -19.4 kcal/mol.
Turning to GATCTGGAACCAGATC ((((((....)))))), the Tm in series [1] is 53.9 °C. For the same sequence, the folding enthalpy in series [2] is -38.5 kcal/mol.
The matching figures for GATCCGTAGCGGATC ((((((...)))))): 56 °C and -35.6 kcal/mol.
On the same counts, the results for GATCTGTCCCCAGATC ((((((....)))))) are 47.9 °C and -37.5 kcal/mol.
Regarding GTAGGCGGAAACACCTAC (((((.(....).))))), in series [1], the Tm came to 44.5 °C. The folding enthalpy in series [2] was -25.8 kcal/mol.
On the same counts, the results for GGAAGCCGAAAGGCTCC (((.(((....)))))) are 56 °C and -15.7 kcal/mol.
On the same counts, the results for GTGCGCGAAAGCGCCCAC ((((((....)))..))) are 43.3 °C and -6.88 kcal/mol.
In the case of GATCCCCCATGGGATC ((((((....)))))), the Tm in series [1] stood at 59.9 °C. Also, in series [2], the folding enthalpy is -36.5 kcal/mol.
The matching figures for GGCTGTGGAAACACAGTC (.(((((....))))).): 54.2 °C and -28.2 kcal/mol.
For the sequence GAAATACGAAAGTAATTC (((.(((....))).))), the Tm in series [1] was found to be 32.9 °C. Moreover, the folding enthalpy in series [2] was -15 kcal/mol.
The matching figures for GCTTGCGCGAAAGCGAGC (((..(((....)))))): 56.2 °C and -13.3 kcal/mol.
On the same counts, the results for GGGACTGGAAACGGTCTC (.(((.(....).))).) are 37.4 °C and -23.1 kcal/mol.
On the same counts, the results for GCTGGGCGAAAGCGCGGC ((.(.((....)).).)) are 64.1 °C and -33.2 kcal/mol.
Take GCCGAGCGAAAGCAGGGC (((..((....))..))): the Tm in series [1] worked out at 57.2 °C. Besides, the folding enthalpy in series [2] was -26.3 kcal/mol.
As to GTGATCGGAAACGATCGC (.(((((....))))).), in series [1], the Tm worked out at 57.6 °C. Besides, the folding enthalpy in series [2] was -36.4 kcal/mol.
For GGCAGAGGAAACTCTGCC (((((((....))))))), the Tm in series [1] amounted to 67.6 °C. Besides, the folding enthalpy in series [2] is -40.2 kcal/mol.
As for GCCCGGTCGAAAGACGGC (((..(((....)))))), the Tm in series [1] was 51.7 °C. Also, the folding enthalpy in series [2] is -18.1 kcal/mol.
The matching figures for GCATCGCGAAAGCAAAGC ((.(.((....)).).)): 38.9 °C and -9.75 kcal/mol.
The matching figures for GCGTAGCGAAAGCTCGGC ((..(((....)))..)): 39.9 °C and -7.84 kcal/mol.
On the same counts, the results for GAGTATGGAAACATACTC (((((((....))))))) are 54.4 °C and -37.6 kcal/mol.
As to GCAGCTGGAAACAGTTGC (((.(((....))).))), the Tm in series [1] amounted to 53.1 °C. In addition, in series [2], the folding enthalpy was -51.6 kcal/mol.
